From ChEMBL document CHEMBL4425150, “l-Cystine Diamides as l-Cystine Crystallization Inhibitors for Cystinuria” (J Med Chem, 2016)
Active and inactive are the calls of the source. No cut-off for these calls is given here.

How the values were obtained:
Cystine [1] = experiment: Inhibition of hexagonal L-cystine plate crystal growth assessed as reduction in crystal mass yield at 15 to 45 uM after 25 mins by atomic force microscopic analysis
Cystine [2] = experiment: Inhibition of hexagonal L-cystine plate crystal growth assessed as step velocity for crystal growth rate at 15 uM after 25 mins by atomic force microscopic analysis relative to control
Method in brief: (§1)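 In situ AFM of step velocity on {100} steps of hexagonal L-cystine crystals in aqueous 2 mM L-cystine, with additive at 15, 30 or 45 μM. Result expressed as V/V0, where V0 is the velocity measured first without additive; the value is a range.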

Cystine [3] = experiment: Inhibition of L-cystine crystallization assessed as concentration required to double metastable supersaturation range of L-cystine after 72 hrs by OPA/NBC derivatization based fluorescence assay
Method in brief: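 Test solution (5 μL) added to 500 μL supersaturated L-cystine, then held at 25 °C for 72 h and centrifuged (10000 rpm, 4 min). Supernatant diluted 2-fold, reduced with DTT (rt, 10 min), alkylated with iodoacetic acid (rt, 15 min), then derivatized with OPA/NBC (3 min). Fluorescence read at Ex 355/Em 460 nm gives L-cystine concentration. EC2x is the inhibitor concentration doubling the lower-plateau L-cystine level.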

Cystine [4] = experiment: Inhibition of hexagonal L-cystine plate crystal growth assessed as step velocity for crystal growth rate at 45 uM after 25 mins by atomic force microscopic analysis relative to control; method in brief: as §1
Cystine [5] = experiment: Inhibition of hexagonal L-cystine plate crystal growth assessed as step velocity for crystal growth rate at 30 uM after 25 mins by atomic force microscopic analysis relative to control; method in brief: as §1
Cystine [6] = experiment: Inhibition of hexagonal L-cystine plate crystal growth assessed as induction of plate to rod crystal morphology at 15 to 45 uM after 25 mins by atomic force microscopic analysis
[7] = Half life in pH 7.4 phosphate buffered saline at 100 uM at 37 degC by LC-MS/MS analysis; assay type: physicochemical; conditions: buffer, pH 7.4, 100 µM
Method in brief: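 Compound incubated in pH 7.4 phosphate buffered saline at 37 °C. Disappearance of parent followed over time by LC-MS, and half-life derived from that.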

[8] = Drug level in SLC3A1 knock out 129/C57BL6 mouse urine at 29.3 umol/kg, po administered daily through gavage for 1 week measured 4 hrs post last dose by LC-MS/MS analysis; assay type: ADME, organism-based; conditions: read-out: Drug uptake
Method in brief: (§2)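 Male mice, wild-type or Slc3a1 knockout, 4–5 per group, dosed by daily oral gavage at 29.3 μmol/kg for 1 week. Urine from each mouse collected individually over the 4 h right after the last dose. Compound in urine quantified by LC-MS/MS; pre-dose urine also tested.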

Cystine [9] = experiment: Potency index, ratio of L-cystine dimethyl ester concentration to compound concentration required to double metastable supersaturation range of L-cystine
Method in brief: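 Ratio is the EC2x of L-cystine dimethyl ester divided by the compound's EC2x. EC2x came from 72 h incubation at 25 °C in supersaturated L-cystine, with supernatant L-cystine measured by OPA/NBC fluorescence.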

Cystine [10] = experiment: Inhibition of L-cystine stone formation in SLC3A1 knock out 129/C57BL6 mouse model of cystinuria at 29.3 umol/kg, po administered daily through gavage for 4 weeks; assay type: functional, organism-based
Method in brief: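 Male Slc3a1 knockout mice, groups of six or seven, dosed by daily gavage at 29.3 μmol/kg for 4 weeks. A parallel control group of seven mice received water only. Read-out is the fraction of mice forming stones.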

[11] = Drug level in 129/C57BL6 mouse urine at 29.3 umol/kg, po administered daily through gavage for 1 week measured 4 hrs post last dose by LC-MS/MS analysis; assay type: ADME, organism-based; conditions: read-out: Drug uptake; method in brief: as §2

inhibition (Cystine [1])	Ratio (Cystine [2])	CD (Cystine [3])	Ratio (Cystine [4])	Ratio (Cystine [5])	inhibition (Cystine [6])	t1/2 [7]	concentration at 4 h [8]	Ratio (Cystine [9])	concentration at 4 h [11]	SMILES	inhibition (Cystine [10])
Active	0.4 to 0.65	6.37 µM	0.21 to 0.48	0.27 to 0.54	Active	0.11 days	–	–	–	COC(=O)[C@@H](N)CSSC[C@H](N)C(=O)OC	–
Active	0.44 to 0.65	0.86 µM	0.29 to 0.53	0.34 to 0.58	Active	46.2 days	2.09 µM	7.4	–	Cl.Cl.N[C@@H](CSSC[C@H](N)C(=O)N1CCOCC1)C(=O)N1CCOCC1	inactive
Active	0.52 to 0.66	0.26 µM	0.3 to 0.4	0.32 to 0.5	Active	19.8 days	7.59 µM	24.5	2100 nM	CN1CCN(C(=O)[C@@H](N)CSSC[C@H](N)C(=O)N2CCN(C)CC2)CC1.Cl.Cl.Cl.Cl	Active
